Reference: paper PMC3417419 (British Journal of Pharmacology, 2012)
Read-outs that look alike come from different tables or passages of the source.

Assays:
[1] = biological target: GluN1/GluN2A NMDA receptors (Rattus norvegicus, UniProt P35439+Q00959); experiment: Two-electrode voltage-clamp; assay type: cell-based; settings: for mean dose ratio (r): two-point glycine curves
rat cortical neurones = experiment: NMDA-induced excitotoxicity assay in cortical cultures; assay type: cell-based; settings: NMDA 40 µM + glycine […], 1 h, DIV 7–10, assessed at 24 h
Summary of the method: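 Cortical neurones from E21 Sprague–Dawley rat embryos, grown in Neurobasal-A with B27, 1% rat serum and glutamine; AraC added at DIV 4. Before the assay, cultures moved to glycine-free non-trophic medium (10% MEM in HEPES salt-glucose medium). […] After 24 h, DAPI-stained pyknotic nuclei counted as percentage of total nuclei.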

[2] = biological target: GluN1/GluN2B NMDA receptors (Rattus norvegicus, UniProt P35439+Q00960); experiment: Two-electrode voltage-clamp; assay type: cell-based; settings: for antagonism of glutamate/glycine-evoked responses: TCN 213 10 µM
Sequence of GluN1/GluN2B NMDA receptors (Rattus norvegicus, UniProt P35439+Q00960) (Q00960 27-1482, other chains not shown): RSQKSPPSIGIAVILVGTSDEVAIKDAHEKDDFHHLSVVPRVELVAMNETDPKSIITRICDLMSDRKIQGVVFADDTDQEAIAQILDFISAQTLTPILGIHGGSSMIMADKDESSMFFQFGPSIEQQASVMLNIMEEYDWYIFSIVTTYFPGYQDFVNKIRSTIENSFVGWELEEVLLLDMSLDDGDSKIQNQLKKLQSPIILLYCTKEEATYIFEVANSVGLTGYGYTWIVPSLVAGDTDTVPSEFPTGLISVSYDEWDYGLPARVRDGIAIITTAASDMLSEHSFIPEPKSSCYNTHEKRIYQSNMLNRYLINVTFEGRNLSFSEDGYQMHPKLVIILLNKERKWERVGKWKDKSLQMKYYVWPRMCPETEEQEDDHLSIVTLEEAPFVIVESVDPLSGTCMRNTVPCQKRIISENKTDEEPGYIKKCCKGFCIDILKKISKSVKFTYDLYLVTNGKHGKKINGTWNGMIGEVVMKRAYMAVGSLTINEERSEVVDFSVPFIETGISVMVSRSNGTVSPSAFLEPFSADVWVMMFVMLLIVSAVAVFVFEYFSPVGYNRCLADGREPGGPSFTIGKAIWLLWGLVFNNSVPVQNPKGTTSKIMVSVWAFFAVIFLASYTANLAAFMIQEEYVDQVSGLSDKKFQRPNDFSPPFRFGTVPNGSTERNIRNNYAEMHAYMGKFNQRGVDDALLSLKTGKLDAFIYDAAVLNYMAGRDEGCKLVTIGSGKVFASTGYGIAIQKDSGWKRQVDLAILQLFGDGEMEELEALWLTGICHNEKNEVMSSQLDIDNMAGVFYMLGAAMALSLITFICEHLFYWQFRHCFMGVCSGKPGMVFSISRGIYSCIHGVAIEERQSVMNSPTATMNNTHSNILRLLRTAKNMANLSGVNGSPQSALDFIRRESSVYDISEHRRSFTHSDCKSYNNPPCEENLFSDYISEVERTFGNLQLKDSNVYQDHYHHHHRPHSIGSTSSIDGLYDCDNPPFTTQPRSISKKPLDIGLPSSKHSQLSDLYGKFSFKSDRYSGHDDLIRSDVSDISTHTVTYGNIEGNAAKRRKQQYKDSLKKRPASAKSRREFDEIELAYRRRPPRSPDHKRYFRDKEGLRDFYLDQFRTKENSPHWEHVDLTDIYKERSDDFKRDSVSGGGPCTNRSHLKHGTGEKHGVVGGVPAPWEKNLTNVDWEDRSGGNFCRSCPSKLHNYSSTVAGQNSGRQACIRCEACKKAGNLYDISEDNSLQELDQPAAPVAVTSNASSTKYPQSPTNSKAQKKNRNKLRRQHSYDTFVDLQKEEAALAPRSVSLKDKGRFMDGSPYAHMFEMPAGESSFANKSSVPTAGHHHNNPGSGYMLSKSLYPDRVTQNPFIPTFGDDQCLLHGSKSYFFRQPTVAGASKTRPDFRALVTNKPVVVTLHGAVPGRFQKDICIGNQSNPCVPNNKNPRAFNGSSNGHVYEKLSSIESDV

[3] = biological target: GluN1/GluN2A and GluN1/GluN2D NMDA receptors; settings: ref Chen et al., 2008; cited from earlier work
[4] = test system: GluN2A- and GluN2B-containing NMDA receptors; settings: cited from earlier work
native NMDA receptors = experiment: Whole-cell NMDA-evoked currents in cultured rat cortical neurones; assay type: cell-based; settings: for block of NMDA receptor-mediated currents, subset with greatest ifenprodil block: n= 7 cells
GluN1 subunit = settings: ref Bettini et al. (2010); cited from earlier work
[5] = test system: GluN1/GluN2B NMDA receptors; settings: non-competitive antagonist, block 'at most'; no reference given; cited from earlier work
[6] = TCN 213 30 µM, NMDA 50 µM + glycine 3 µM

Sequence of GluN1/GluN2A NMDA receptors (Q00959 23-1464, other chains not shown): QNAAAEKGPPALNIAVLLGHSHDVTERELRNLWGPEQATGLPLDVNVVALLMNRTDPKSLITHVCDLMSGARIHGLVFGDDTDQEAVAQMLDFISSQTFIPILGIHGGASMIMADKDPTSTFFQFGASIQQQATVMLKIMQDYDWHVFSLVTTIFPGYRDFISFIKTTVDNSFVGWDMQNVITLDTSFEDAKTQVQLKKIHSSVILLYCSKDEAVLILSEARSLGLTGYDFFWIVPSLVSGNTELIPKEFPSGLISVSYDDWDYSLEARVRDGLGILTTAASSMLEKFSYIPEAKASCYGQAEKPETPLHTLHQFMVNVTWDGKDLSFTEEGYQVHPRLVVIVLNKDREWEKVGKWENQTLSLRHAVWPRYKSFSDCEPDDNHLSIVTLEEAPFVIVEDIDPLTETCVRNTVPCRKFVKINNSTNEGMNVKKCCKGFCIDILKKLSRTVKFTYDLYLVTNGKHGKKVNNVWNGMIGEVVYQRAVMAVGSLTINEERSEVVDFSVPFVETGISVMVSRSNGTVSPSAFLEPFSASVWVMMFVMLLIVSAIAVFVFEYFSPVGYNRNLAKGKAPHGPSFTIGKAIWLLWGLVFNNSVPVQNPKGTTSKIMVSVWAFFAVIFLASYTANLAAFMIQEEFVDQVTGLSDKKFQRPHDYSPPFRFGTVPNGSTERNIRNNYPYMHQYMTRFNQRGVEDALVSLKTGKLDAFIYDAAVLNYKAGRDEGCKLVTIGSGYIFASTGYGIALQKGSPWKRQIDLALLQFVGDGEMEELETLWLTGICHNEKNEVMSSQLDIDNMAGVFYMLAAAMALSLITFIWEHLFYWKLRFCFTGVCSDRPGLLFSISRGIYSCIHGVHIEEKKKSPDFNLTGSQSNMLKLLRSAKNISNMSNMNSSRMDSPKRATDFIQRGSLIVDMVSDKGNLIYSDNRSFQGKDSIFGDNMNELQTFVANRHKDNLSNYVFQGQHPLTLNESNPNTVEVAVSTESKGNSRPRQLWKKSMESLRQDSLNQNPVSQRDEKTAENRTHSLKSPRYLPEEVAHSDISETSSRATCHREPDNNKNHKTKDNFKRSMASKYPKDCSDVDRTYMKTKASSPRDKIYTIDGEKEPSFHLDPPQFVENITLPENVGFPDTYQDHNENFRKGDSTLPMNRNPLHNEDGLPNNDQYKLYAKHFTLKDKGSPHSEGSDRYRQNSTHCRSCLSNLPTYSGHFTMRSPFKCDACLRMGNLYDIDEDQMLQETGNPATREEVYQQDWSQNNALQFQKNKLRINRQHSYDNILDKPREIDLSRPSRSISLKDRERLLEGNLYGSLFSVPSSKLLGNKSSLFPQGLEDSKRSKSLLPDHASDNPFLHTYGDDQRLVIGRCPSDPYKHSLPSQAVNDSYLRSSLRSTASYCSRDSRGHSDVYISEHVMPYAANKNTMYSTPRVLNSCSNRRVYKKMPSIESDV

## O=C(O)c1cc(=O)c2c(Cl)cc(Cl)cc2[nH]1 [5,7 DCKA, 5,7 dichlorokynurenic acid]
[1]; read-out: Antagonist IC50, [gly]= 0.1 EC50 ([…] glycine) + 100 µM glutamate
  IC50: 130 ± 10 nM
[1]; read-out: Antagonist IC50, [gly]= 10 EC50 (15 µM glycine) + 100 µM glutamate
  IC50: 4100 ± 300 nM
[1]; read-out: Antagonist IC50, [gly]= EC50 ([…] glycine) + 100 µM glutamate
  IC50: 420 ± 30 nM
Rat cortical neurones; 5,7 DCKA 10 µM
  NMDA-induced cell death (pyknotic nuclei) versus NMDA alone: reduced significantly
[2]; read-out: Antagonist IC50
  IC50: 74 ± 10 nM
[2]; read-out: Antagonist IC50, [gly]= 10 EC50
  IC50: 4100 ± 400 nM
[2]; read-out: Antagonist IC50, [gly]= EC50
  IC50: 490 ± 10 nM
[3]
  KB values at GluN1/GluN2A versus GluN1/GluN2D (Schild analysis): indistinguishable

## [N-]=[N+]=Nc1ccc(CC(=O)NC2CC(C(=O)O)Nc3cc(Cl)cc(Cl)c32)cc1 (centres unmarked) [CGP-61594]
[4]; more potent at GluN1/GluN2B, ref Honer et al., 1998
  potency at GluN1/GluN2B compared with GluN1/GluN2A NMDA receptors: 10 fold

## O=C(Nc1ccccc1)N[C@@H]1C[C@@H](C(=O)O)Nc2cc(Cl)cc(Cl)c21 [L-689 560]
[4]; ref Hess et al., 1996
  selectivity for GluN2A- over GluN2B-containing NMDA receptors: 5 fold

## O=C(CSc1nnc(NCc2ccccc2)s1)NCC1CCCCC1 [TCN 213, N-(cyclohexylmethyl)-2-({5-[(phenylmethyl)amino]-1,3,4-thiadiazol-2-yl}thio)acetamide]
[1]; 10 µM TCN 213, glutamate 100 µM
  mean dose ratio (r): 5.20 ± 0.79
[1]; 30 µM TCN 213, glutamate 100 µM
  mean dose ratio (r): 17.22 ± 1.69
[1]; 95% confidence interval 0.94–1.31
  Schild plot slope, 'free' fit: 1.13
[1]; Antagonist IC50, [gly]= 0.1 EC50 ([…] glycine) + 100 µM glutamate
  IC50: 550 ± 50 nM
[1]; Antagonist IC50, [gly]= 10 EC50 (15 µM glycine) + 100 µM glutamate
  IC50: 40000 ± 3500 nM
[1]; Antagonist IC50, [gly]= EC50 ([…] glycine) + 100 µM glutamate
  IC50: 3500 ± 50 nM
[1]; TCN 213 10 µM, glutamate 100 µM, glycine 150 nM (0.1 × EC50)
  block of glutamate/glycine-evoked current: Almost complete block
[1]; TCN 213 10 µM, glutamate 100 µM, glycine 15 µM (10 × EC50)
  block of glutamate/glycine-evoked current: substantially less block
[1]; TCN 213 10 µM, glycine 50 µM, glutamate 0.1, 1, 10 × EC50
  dependence of antagonism on glutamate concentration: not dependent on the glutamate concentration
[1]; TCN 213 10 µM, glycine […], read from Figure 2A
  expected block of current for a purely GluN2A-containing population: around 75%
[1]; [6]
  mean block of NMDA-evoked current: 78 ± 4%
[1]; TCN 213 30 µM, NMDA 50 µM + glycine 3 µM, single oocyte
  reduction in amplitude of current response, example trace: approximately 75%
[1]; from IC50 values at glycine = EC50
  selectivity GluN1/GluN2A over GluN1/GluN2B: around 100 fold
[1]; glutamate 100 µM, glycine 50 µM and above
  surmountability of antagonism by increasing glycine: surmountable
[1]; glycine 10 times EC50, extrapolation of Figure 2A
  concentration predicted to block fully the response: around 1 mM
[2]
  IC50: > 300000 nM
[2]; 50 µM glycine, three glutamate concentrations
  antagonism of glutamate/glycine-evoked responses: no antagonism
[2]; glycine low (0.1 × EC50)
  antagonism of glutamate/glycine-evoked responses: only modestly antagonized
[2]; [6]
  mean block of NMDA-evoked current: 2 ± 0.5%
[2]; TCN 213 30 µM, glycine 1 and 10 times EC50
  inhibition of currents: negligible inhibition
Native NMDA receptors; TCN 213 10 µM, DIV 7–10, NMDA 50 µM + glycine […], −70 mV
  average inhibition of NMDA receptor-mediated currents: 2 ± 3%
Native NMDA receptors; TCN 213 10 µM, DIV 7–10
  block of NMDA receptor-mediated currents, subset with greatest ifenprodil block: 4 ± 2%
GluN1 subunit
  displacement of the GluN1 ligand MDL 105 519: failed to displace

## CC(C(O)c1ccc(O)cc1)N1CCC(Cc2ccccc2)CC1 (centres unmarked) [ifenprodil]
Rat cortical neurones; ifenprodil 3 µM
  NMDA-induced cell death (pyknotic nuclei) versus NMDA alone: reduced significantly
Native NMDA receptors; ifenprodil 3 µM, 7 DIV pyramidal cell, NMDA 50 µM + glycine […]
  reduction of NMDA + glycine evoked current, example cell: around 75%
Native NMDA receptors; ifenprodil 3 µM, DIV 7–10, NMDA 50 µM + glycine […], −70 mV
  average block of NMDA receptor-mediated currents: 72 ± 2%
Native NMDA receptors; ifenprodil 3 µM, DIV 7–10
  block of NMDA receptor-mediated currents, subset with greatest ifenprodil block: 78 ± 1%
[5]
  maximal block of current: 75–80%
